Bioassay records from PubChem BioAssay.
Sampled rows, rich in hits. Any-hit rate of the full collection: about 2%.
Runt-CBFb FRET – inhibitors of RUNX1 Runt–CBFb binding, primary screen, biochemical, FRET, Cerulean-Runt, Venus-CBFb, uHTS; Runt-related transcription factor 1 (Homo sapiens) + Core-binding factor subunit beta …; Cerulean-Runt/Venus-CBFb FRET ratio 530/480, 1 h; inhibition, % at 20 µM; 220,000 compounds, 0.46% hits; AID 1496, 2009;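 active means inhibition over about 50% at 20 µM in the single-dose screen, limit read from the data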
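Assay system: Cerulean-Runt domain / Medium: Tris 50 mM pH 7.5, KCl, K2SO4, 0.01% BSA / Timing: protein complex preformed 1 h, compound exposure 1 h, room temperature, dark / Measured by: FRET, excitation 422 nm, emission at 530 and 480 nm / Evaluation: loss of energy transfer signal / Control set: 5 µM unlabeled CBFb as full-inhibition high control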
EBV gp42 block – Epstein-Barr virus gp42 inhibitors, primary screen, biochemical, uHTS, fluorescence polarization; inhibition, % (tested at 21.74 µM); Glycoprotein 42 (Epstein-Barr virus (strain AG876)), Q1HVG2; Fluorescence polarization binding assay, mP read-out; 220,000 compounds, 0.42% hits
RanGTP-Imp inh – inhibitors of RanGTP-importin-beta interaction, primary screen, biochemical, FRET, CFP-Ran, YFP-importin-beta, homogeneous | 300,000 compounds, 1.1% hits | cell-free CFP-Ran/YFP-importin-beta FRET ratio | Ran GTPase (GTP-bound) - importin-beta complex | inhibition, % (test concentration not listed);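 active means more than half of the replicate wells show a fall in the fluorescence ratio signal beyond about 16%, limit read from the data, passing the limit was not always enough; inconclusive means exactly half of the replicate wells pass the set limit; inactive means fewer than half of replicates pass the limit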
MEX-5 binding – MEX-5 zinc finger RNA-binding disruptors – biochemical, C. elegans, fluorescence polarization, MLPCN library, primary screen | Zinc finger protein mex-5 (Caenorhabditis elegans), Q9XUB2 | MEX-5/FITC-TCR2 RNA binding; hits give low values | activity score (negative = inhibition of binding), % at 10 µM | 300,000 compounds, 0.38% hits | AID 1832, 2009;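 active means inhibition past about -25% in most replicates, and total fluorescence under double the plate's negative control median, limit read from the data; inconclusive means replicates evenly split on the limit, or fluorescence at least double controls; inactive means too little inhibition in most replicates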
Runt-SMMHC FRET – inhibitors of RUNX1 Runt–CBFb-SMMHC binding, primary screen, biochemical, FRET, Cerulean-Runt, Venus-CBFb-SMMHC, uHTS; Runt-related transcription factor 1 (Homo sapiens) + Core-binding factor subunit beta …; Cerulean-Runt/Venus-CBFb-SMMHC FRET ratio 530/480, 1 h; inhibition, % at 20 µM; 220,000 compounds, 0.74% hits;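 active means mean inhibition across duplicate retests at 20 µM reaching about 50%, limit read from the data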;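 further: inhibitors lower the FRET ratio by blocking Runt binding to CBFb-SMMHC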
PKD1 inh – inhibitors of human PKD1 kinase, biochemical, fluorescence polarization; 200,000 compounds, 0.056% hits; inhibition, % (concentration not given with the values); PKD1 kinase fluorescence polarization assay; AID 797, 2007
A number is an active result; n = inactive; u = inconclusive; x = not tested or not shown; + = active, no number. Unless noted, no stated cut-off is given here; in the data, active means inhibition above about 50%; inactive means the rest.

SMILES	Runt-CBFb FRET	EBV gp42 block	RanGTP-Imp inh	MEX-5 binding	Runt-SMMHC FRET	PKD1 inh
COCC(C)N1CCC(n2nccc2NC(=O)CCOc2ccccc2)CC1 (stereo not drawn)	x	x	n	n	x	x
CCOC(=O)C1=C(CSc2nc3c(cc2C#N)CN(C)CC3)OC(N)=C(C#N)C1c1ccc(F)cc1 (stereo not drawn)	n	n	19	n	63	n
CCOc1ccc(N2CC(C(=O)N3CCN(C(=O)c4ccco4)CC3)CC2=O)cc1 (stereo not drawn)	x	x	n	n	x	x
N#C/C(=C\c1cccnc1)C(=O)Nc1ccc(S(N)(=O)=O)cc1	x	x	n	n	x	x
Cc1onc(-c2ccccc2Cl)c1C(=O)NCc1ccc(F)cc1	x	x	n	n	x	x
c1ccc(-c2nc(N3CCCC3)nc3ccccc23)cc1	n	n	34	n	n	n
COc1ccc2cc(C(N)=O)c(=Nc3ccccc3)oc2c1	x	n	n	n	n	n
CN1CCN(S(=O)(=O)c2cccc(C(=O)N(Cc3nnc(-c4ccccc4Cl)o3)C3CC3)c2)CC1	x	x	n	n	x	x
CCCCn1c(=O)nc2n(-c3ccccc3C)c3ccccc3cc-2c1=O	n	n	130	n	82	n
NC1=C(c2ccc([N+](=O)[O-])cc2)C(=O)CO1	n	n	n	n	n	n
CCCCOc1ccc(/C=N/NC(=O)c2nnn(-c3nonc3N)c2CN2CCCCCC2)cc1	x	x	28	n	x	x
CCOC(=O)C1CCN(C(=O)c2ccc(CNS(=O)(=O)c3ccc(OC)cc3)cc2)CC1	n	n	n	n	n	n
C/C(CC(=O)Nc1ccccc1C#N)=N\NC(=O)c1ccncc1	x	x	n	n	x	x
O=C(O)C1Nc2c(Cl)cc(Cl)c(Cl)c2C2C=CCC12 (stereo not drawn)	x	x	n	n	x	x
C=CCn1c(N)c(C(=O)Nc2ccc(C)c(C)c2)c2nc3ccccc3nc21	n	n	n	n	n	n
COC(=O)c1cc2c(C)c(C)c3ccccn3c-2c1C(=O)OC	n	50.5	n	u	n	n
CN(C(=O)c1ccccc1-c1ncc[nH]1)C1CCCN(Cc2ccccc2F)C1 (stereo not drawn)	x	x	n	n	x	x
COC(=O)c1ccc2nc(Nc3nc4c(F)cc(F)cc4s3)sc2c1	n	n	71	n	n	n
Cc1cc(S(=O)(=O)N2CCOCC2)ccc1OCC(=O)Nc1ccc(Br)cc1F	x	x	n	n	x	x
Cc1cc(S(=O)(=O)N2CCN(c3ccccc3C)CC2)ccc1F	n	n	n	n	n	n
Cc1c(N=C2Nc3cccc4cccc2c34)c(=O)n(-c2ccccc2)n1C	n	n	n	-41	n	n
CCn1nc(NC(=O)COC)c2cc3cccc(C)c3nc21	x	x	43.8	n	x	x
COc1ccc(NS(=O)(=O)c2ccc(Cl)s2)cn1	n	57	n	n	n	x
COc1nc(N/N=C/c2ccc(-c3cccc([N+](=O)[O-])c3)o2)nc(N2CCOCC2)n1	n	92	n	n	n	n
N=C1/C(=C\c2ccc(-c3cccc(Cl)c3)o2)C(=O)N=C2SC=C(c3ccccc3)N12	n	n	n	n	n	n
SMILES	Runt-CBFb FRET	EBV gp42 block	RanGTP-Imp inh	MEX-5 binding	Runt-SMMHC FRET	PKD1 inh
CCOc1ccc(C2C=C(c3ccc(F)cc3)Nc3ncnn32)cc1 (stereo not drawn)	n	53	n	n	63	n
COc1ccc(CN(Cc2ccc(OC)cc2)S(=O)(=O)c2ccc(-n3cnnn3)c(C)c2)cc1	n	n	27	n	n	n
C1=C(c2ccc(-c3ccccc3)cc2)Nc2ncnn2C1c1ccco1 (stereo not drawn)	n	150	x	x	n	n
CNc1c(N)n(Cc2ccccc2)c(=O)[nH]c1=O	n	50	n	-32	n	n
O=C(CN1CCN(C(=O)c2ccco2)CC1)N1CCc2[nH]c3ccccc3c2C1	n	n	29	n	n	x
Fc1ccccc1-c1ccc(/C=N/Nc2nc3ccccc3[nH]2)o1	n	n	x	n	77	n
COc1cc(/C=C(\C#N)C(=O)NC(C)C)cc(Cl)c1O	n	n	n	n	63	n
CC1(OC(=O)c2cccs2)C(=O)C=C2C=C(c3ccc(C#N)cc3)OC=C2C1=O (stereo not drawn)	x	x	n	n	x	x
Cn1c(=O)c(NCCc2ccccc2)c2c3c(cccc31)C(=O)c1ccccc1-2	n	+	n	u	n	n
CCCCCn1c(N)c(C#N)c2nc3ccccc3nc21	84.9	n	44.4	n	63.4	n
CCN1C(=O)CC(C(=O)OC)=C1C	n	n	n	n	n	n
COc1ccc2nc3ccccc3nc2c1NC(=O)c1ccccc1Cl	n	n	n	-35	n	n
CC(/C=N/NC(=O)c1cnccn1)=C\c1ccco1	n	n	n	n	n	x
COc1ccc(-c2cc(C(F)F)n3ncc(C(=O)NCCCN4CCCC4=O)c3n2)cc1	n	n	n	n	n	n
C#CCOC(=O)/C(=C/C=C/c1ccccc1)NC(=O)c1ccccc1	n	61	n	n	n	n
Nc1c(C(=O)NCC2CCCO2)c2nc3ccccc3nc2n1-c1ccccc1 (stereo not drawn)	83	n	78	n	n	n
CCCCn1c(N)c(N(CC(C)C)C(=O)c2ccc(F)c(S(=O)(=O)N3CCOCC3)c2)c(=O)[nH]c1=O	x	x	n	n	x	x
c1ccc2[nH]c3cc4ncnc4cc3nc2c1	n	+	n	-81	n	n
CC(=O)Nc1ccc(NC2=CC(=O)c3ccccc3C2=O)cc1	x	x	n	n	x	x
Cc1nn(CC(=O)NCCCN2C(C)CCCC2C)c(=O)c2cc3occc3n12 (stereo not drawn)	x	x	n	n	x	x
CCN(CCO)c1cc(Cl)nc(SC)n1	n	n	69	n	n	n
COc1ccc(/C=N/c2sc3c(c2C#N)CCN(Cc2ccccc2)C3)c(O)c1	n	n	n	n	n	n
S=c1[nH]nc(-c2ccc(Br)cc2)n1-c1ccc(Br)cc1	x	x	n	n	x	x
Cc1cccc(N(CC(=O)N2CCc3ccccc3C2)S(C)(=O)=O)c1C	x	x	n	n	x	x
CCn1c(CSc2n[nH]c(N)n2)nc2cc(C(=O)O)ccc21	n	64	n	n	n	n
CCOc1ccc(C2C(C#N)=C(N)Oc3cc(O)ccc32)cc1OCC (stereo not drawn)	x	x	51	n	x	x
COc1cccc(/C=C/C(=O)OCC(=O)NC(=O)NC2CCCCC2)c1	x	x	n	n	x	x
C=C(C)Cn1c(C2CC(=O)N(Cc3ccccc3)C2)nc2ccccc21 (stereo not drawn)	n	x	n	n	n	x
CCOC(=O)c1c(NC(N)=O)sc(C)c1C	n	n	n	n	n	n
Cc1[nH][nH]c(=O)c1C(c1ccc(-c2ccccc2C(=O)O)o1)c1c(C)[nH][nH]c1=O	n	n	n	-35.0	n	n
